Bioassay records from PubChem.
A selection: hits, their analogues and other compounds. The true share with any hit is near 2%.
DNA FID counter-1: compounds displacing fluorescent DNA intercalator, primary screen, artefact control for HCV NS3 helicase inhibitor project, biochemical, FID fluorescence; DNA fluorescent intercalator displacement; inhibition, % at 7.9 µM; 290,000 compounds, 0.17% hits; AID 1845, 2009; in the data active = inhibition above about 37%;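 note: higher means more ethidium bromide displaced from hairpin DNA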
HCV NS3 hel inh: inhibitors of HCV NS3 helicase, primary screen, biochemical, Cy5 molecular beacon fluorescence; Hepatitis C virus NS3 helicase; NS3 helicase DNA unwinding; inhibition, % at 10.9 µM; 290,000 compounds, 0.56% hits; AID 1800, 2009;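 active = inhibition above the mean of all tested compounds plus 3 SD, set per campaign, cut at about 35% in these data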
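Measured by: Cy5 fluorescence, 0 and 60 min reads / Assay system: NS3 helicase fragment of HCV / Control set: low DMSO, high thioflavine S at 110 µM / Times: 1 h reaction at 25 °C, ATP-initiated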
eIF4H FP inh: human eIF4H binding inhibitors, primary screen, translation initiation inhibitor project, biochemical, uHTS, fluorescence polarization; Eukaryotic translation initiation factor 4H (Homo sapiens), Q15056; 290,000 compounds, 0.94% hits; AID 2012, 2009; eIF4H fluorescence polarization binding assay; inhibition, % at 35 µM;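 note: calls also rest on retests at 20 µM and on dose response follow-up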
MLLE-PAM2 inh: inhibitors of PABP1 MLLE–PAM2 peptide binding, primary screen, biochemical, fluorescence polarization, FITC-PAM2, GST-MLLE; Polyadenylate-binding protein 1 (Homo sapiens), P11940; inhibition, % at 20 µM; 360,000 compounds, 0.36% hits; in the data active = inhibition above about 35%, passing the limit was not always enough
Target sequence (P11940 whole entry, looked up): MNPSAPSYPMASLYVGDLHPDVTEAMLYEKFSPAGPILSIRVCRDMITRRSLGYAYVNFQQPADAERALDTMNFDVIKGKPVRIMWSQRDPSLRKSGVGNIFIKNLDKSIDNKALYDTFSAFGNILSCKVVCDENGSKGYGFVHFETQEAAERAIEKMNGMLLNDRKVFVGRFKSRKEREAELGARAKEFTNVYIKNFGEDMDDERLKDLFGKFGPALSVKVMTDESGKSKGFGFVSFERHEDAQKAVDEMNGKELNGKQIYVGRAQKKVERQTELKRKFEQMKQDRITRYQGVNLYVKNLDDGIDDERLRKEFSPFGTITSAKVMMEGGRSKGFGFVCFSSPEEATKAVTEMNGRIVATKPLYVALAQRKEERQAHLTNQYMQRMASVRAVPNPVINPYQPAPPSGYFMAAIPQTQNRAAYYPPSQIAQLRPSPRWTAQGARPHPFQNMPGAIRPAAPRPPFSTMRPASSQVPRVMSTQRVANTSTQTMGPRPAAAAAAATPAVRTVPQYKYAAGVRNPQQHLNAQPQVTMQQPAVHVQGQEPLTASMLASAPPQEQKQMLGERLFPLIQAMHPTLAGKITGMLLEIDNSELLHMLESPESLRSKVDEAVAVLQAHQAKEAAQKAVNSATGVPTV
PABP polyA inh: PABP poly(A) RNA binding inhibitors, primary screen, biochemical, fluorescence polarization, uHTS. 290,000 compounds, 1% hits. AID 2014, 2009. inhibition, % at 35 µM;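 note: calls also rest on retests at 20 µM and on dose response follow-up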
core dimer inh: inhibitors of HCV core protein dimerization, primary screen, biochemical, TR-FRET, high-throughput; TR-FRET GST/Flag-core106 dimerization, 1536-well; inhibition, % at 5 µM; 300,000 compounds, 0.33% hits; AID 1899, 2009;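 active = inhibition above the mean of all tested compounds plus 3 SD, set per screening campaign, cut at about 45% in these data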
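Test system: GST/Flag-tagged HCV core106 proteins; Medium: KF-containing HEPES buffer, pH 7.45, DTT, CHAPS, BSA; Times: compound-protein-antibody incubation 4 h at 22.5 °C; Detection: TR-FRET 671 and 617 nm emission; Benchmarks: wells lacking GST-core106 and wells with excess unlabelled core106.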
NS3 helicase cf: HCV NS3 helicase inhibitors, retest, confirmation, biochemical, Cy5 molecular beacon fluorescence, triplicate; shares compounds with HCV NS3 hel inh; NS3 helicase DNA unwinding; inhibition, % at 10.9 µM; 1,600 compounds, 31% hits; AID 1943, 2009;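 active = inhibition above the mean of all tested compounds plus 3 SD, cutoff set per campaign, cut at about 36% in these data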
DNA FID counter-2: compounds displacing fluorescent DNA intercalator, artefact control for HCV NS3 helicase inhibitor project, biochemical, FID fluorescence, triplicate; shares compounds with HCV NS3 hel inh; DNA fluorescent intercalator displacement; inhibition, % at 7.9 µM; 1,600 compounds, 4% hits; in the data active = inhibition above about 37%;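 note: higher means more displacement of ethidium bromide from the DNA hairpin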
DNA FID DR: compounds displacing fluorescent intercalator from DNA, dose response, counter-screen for HCV NS3 helicase inhibitor project, biochemical, fluorescence; shares compounds with HCV NS3 hel inh; fluorescent intercalator displacement from DNA; IC50, µM; 120 tested, under 10 active
Large screens that a line does not name were inactive (follow-up assays come after a bar, where shown). Unless noted, the rule behind the calls is not given here.

O=C(NC(=S)Nc1ccc(S(=O)(=O)Nc2nccs2)cc1)c1ccc(F)c(F)c1	none
COc1cc(OC)c(-c2c3cc(O)c(=O)cc-3oc3cc(O)c(O)cc23)cc1OC	HCV NS3 hel inh 50.7, eIF4H FP inh inconclusive | NS3 helicase cf 85.5 | DNA FID counter-2 inactive
Cc1[nH]c2ccccc2c1C(=O)COC(=O)c1ccc[n+]([O-])c1	HCV NS3 hel inh 45.6 | NS3 helicase cf inactive | DNA FID counter-2 inactive
Cc1cccc(-n2nc(C)c3c(C(=O)O)cc(-c4cccs4)nc32)c1	none
COc1cc(C(=O)N/C(=C/c2ccc(F)cc2)C(=O)NC(C(=O)O)c2ccccc2)cc(OC)c1OC (centres undefined)	HCV NS3 hel inh 36.6 | NS3 helicase cf inactive | DNA FID counter-2 inactive
Cc1cc(-c2csc(NC(=O)c3ccc(S(=O)(=O)N(C)C)cc3)n2)c(C)n1-c1ccccc1	HCV NS3 hel inh 66 | NS3 helicase cf inactive | DNA FID counter-2 inactive
C=CCn1cccc(C(=O)Nc2ccc(C)c(C)c2)c1=O	none
Cc1ccc(NC(=O)c2ncn(CCCNCC(C)c3ccccc3)n2)cc1C (centres undefined)	none (no result: DNA FID counter-1, HCV NS3 hel inh, eIF4H FP inh, PABP polyA inh, core dimer inh)
C#CCOCCOCCOCCNc1nc(N2CCOCC2)nc(N2CCN(C(=O)[C@H](CCCN=C(N)N)n3cc(C(N)[C@@H](C)CC)nn3)CC2)n1 (some centres undefined)	none (no result: DNA FID counter-1, HCV NS3 hel inh, eIF4H FP inh, PABP polyA inh, core dimer inh)
Cc1nnc(SCC2=C(C(=O)O)N3C(=O)C(NC(=O)C(C)n4nc(C(F)(F)F)cc4C)C3SC2)s1 (centres undefined)	HCV NS3 hel inh 39.9 | NS3 helicase cf inactive | DNA FID counter-2 inactive
CCCN=C1N/C(=C\c2ccco2)C(=O)N1c1ccccc1	none
CC(C)CC(=O)Nc1nnc(S(=O)(=O)N(C)Cc2ccco2)s1	HCV NS3 hel inh 55.1 (no result: eIF4H FP inh, PABP polyA inh) | NS3 helicase cf inactive | DNA FID counter-2 inactive
Cc1n[nH]c(=O)c2c(NC(=O)CSc3ccccc3Cl)oc(C)c12	none (no result: DNA FID counter-1, HCV NS3 hel inh, eIF4H FP inh, PABP polyA inh)
CC1CCc2c(sc(/N=C/c3ccco3)c2C(N)=O)C1 (centres undefined)	HCV NS3 hel inh 37 | NS3 helicase cf inactive | DNA FID counter-2 inactive
O=C(NC1CCCC1)C(=O)N(c1ccccc1F)C(C(=O)NCC1CCCO1)c1cccs1 (centres undefined)	HCV NS3 hel inh 36.5 | NS3 helicase cf inactive | DNA FID counter-2 inactive
Oc1c(Br)cc(Br)cc1/C=N/Nc1ccc(Cl)nn1	HCV NS3 hel inh 41.3 | NS3 helicase cf inactive | DNA FID counter-2 inactive
Nc1ccc(N2CCCC2)c(S(=O)(=O)Nc2cccc(C(F)(F)F)c2)c1	none (no result: DNA FID counter-1, HCV NS3 hel inh, eIF4H FP inh, PABP polyA inh, core dimer inh)
CCOC(=O)CSc1nnc(-c2cc(OC)c(OC)c(OC)c2)o1	none
COc1ccc(/C=C2\CCOC2=O)cc1	none
Cc1cccc(-c2oc3ccc(-c4ccc5c(c4)OCO5)cc3c2/C=C/c2ccc(N)cc2)c1	HCV NS3 hel inh 45 | NS3 helicase cf inactive | DNA FID counter-2 inactive
COc1ccc(-c2cnc(SCC(=O)Nc3nc(C(C)(C)C)cs3)n2Cc2ccco2)cc1	HCV NS3 hel inh 52 | NS3 helicase cf inactive | DNA FID counter-2 inactive
C/C(N)=C(/C#N)C(=O)COC(=O)C1CCN(S(=O)(=O)c2cccs2)CC1	none (no result: DNA FID counter-1, HCV NS3 hel inh, eIF4H FP inh, PABP polyA inh, core dimer inh)
O=C(COc1ccc2ccccc2c1)N[C@@H](C(=O)O)c1ccc(O)cc1	HCV NS3 hel inh 43 | NS3 helicase cf inactive | DNA FID counter-2 inactive
CC(=O)NCCNc1nc2cc(-c3cscc3C)sc2c(=O)n1C	none (no result: DNA FID counter-1, HCV NS3 hel inh, eIF4H FP inh, PABP polyA inh, core dimer inh)
CC(C)(C)OC(=O)N1CCC(CNC(=O)c2ccc(F)cc2F)CC1	HCV NS3 hel inh 41 | NS3 helicase cf inactive | DNA FID counter-2 inactive
CCCCn1c(N)c(N(CCC(C)C)C(=O)CCCc2nc3ccccc3s2)c(=O)[nH]c1=O	HCV NS3 hel inh 38 | NS3 helicase cf inactive | DNA FID counter-2 inactive
O=C(C1CC(=O)N(C2CCCCC2)C1)N1CCN(c2cccc(C(F)(F)F)c2)CC1 (centres undefined)	none
CC(=O)Nc1sc(N/N=C\c2ccc(O)cc2)nc1-c1cccs1	none
CCCCN(CCCC)c1ccc(C(=O)c2ccccc2C(=O)O)c(O)c1	HCV NS3 hel inh 60 | NS3 helicase cf 76 | DNA FID counter-2 inactive
COc1ccccc1N1CCN(C(=O)CSc2nc(C)c(Cc3ccccc3)c(=O)[nH]2)CC1	HCV NS3 hel inh 41.4 | NS3 helicase cf inactive | DNA FID counter-2 inactive
CSC[C@H]1CN(c2ccccc2)C(=O)[C@@H]1CC(=O)Nc1ccccc1	none (no result: DNA FID counter-1, HCV NS3 hel inh, eIF4H FP inh, PABP polyA inh, core dimer inh)
Cc1cc(N=Nc2ccccc2C(=O)O)c(C)c(C)c1O	HCV NS3 hel inh 48.6 | NS3 helicase cf 66.3 | DNA FID counter-2 inactive
COCCN(C(=O)CNC(=O)c1ccco1)C(C(=O)NC1CCCC1)c1ccc(OC)cc1 (centres undefined)	HCV NS3 hel inh 44 | NS3 helicase cf inactive | DNA FID counter-2 inactive
Oc1cc(NCc2ccc(F)cc2)cc2cccnc12	none (no result: DNA FID counter-1, HCV NS3 hel inh, eIF4H FP inh, PABP polyA inh, core dimer inh)
COc1cccc(C(=O)N/N=C/c2ccc(OC)c(COc3ccccc3C(N)=O)c2)c1	HCV NS3 hel inh 43 | NS3 helicase cf inactive | DNA FID counter-2 inactive
CCCCN(C(=O)C(C)Oc1ccc(Cl)cc1)c1c(N)n(CCCC)c(=O)[nH]c1=O (centres undefined)	none (no result: DNA FID counter-1, HCV NS3 hel inh, eIF4H FP inh, PABP polyA inh)
O=C(NC(=S)Nc1ccc(S(=O)(=O)Nc2nccs2)cc1)c1ccccc1F	none
C[C@@H](CN=[N+]=[N-])CN1CC[C@H](O)CCC1=O	HCV NS3 hel inh 37.5 | NS3 helicase cf inactive | DNA FID counter-2 inactive
COC(=O)c1ccccc1-c1ccc(/C=N/NC(=O)c2cc3ccccc3o2)o1	HCV NS3 hel inh 37.6 | NS3 helicase cf inactive | DNA FID counter-2 inactive
COc1cc(/C=N/Nc2ccc(Cl)c(C(=O)O)c2)ccc1OC(=O)c1ccco1	HCV NS3 hel inh 37.7 | NS3 helicase cf 65.2 | DNA FID counter-2 inactive
Cc1n[nH]c2ccc(Br)cc2c1=O	none (no result: DNA FID counter-1, HCV NS3 hel inh, eIF4H FP inh, PABP polyA inh, core dimer inh)
